This is an account of results in ChEMBL document CHEMBL3875214, “Quercetin-glutamic acid conjugate with a non-hydrolysable linker; a novel scaffold for multidrug resistance reversal agents through inhibition of P-glycoprotein” (Bioorg Med Chem, 2017).

The source made the active and inactive calls.

Series [1] in a line: Antioxidant activity assessed as DPPH radical scavenging activity. Type of series: functional.
A short description of series [2]: Stability in human MES-SA cells assessed as reduction in quercetin release up to 100 uM by HPLC analysis. Type of series: ADME, cell-based. The procedure, abridged: (§1)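 MES-SA or MES-SA/Dx5 cells were incubated with compound for up to 48 h (0, 24, 48 h). Cell lysates were analysed by HPLC for intact compound and for released quercetin, and half-lives were derived from these measurements.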

Series [3] is described as follows: Stability in P-gp over-expressing human MES-SA/Dx5 cells assessed as reduction in quercetin release up to 100 uM by HPLC analysis. Type of series: ADME, cell-based. An outline of the steps: as §1
A short description of series [4]: Half life in human MES-SA cells up to 100 uM by HPLC analysis. Type of series: ADME, cell-based. The procedure, abridged:
as §1

Series [5] in a line: Half life in P-gp over-expressing human MES-SA/Dx5 cells up to 100 uM by HPLC analysis. The series is classed as ADME, cell-based. An outline of the steps: as §1
The species named for series [6] is Homo sapiens. The series is described as follows: Inhibition of P-gp in human MES-SA/Dx5 cells assessed as increase in doxorubicin accumulation at 5 uM after 30 mins by flow cytometry relative to control. The series is classed as cell-based. (In general: A flow cytometer gives signals particle by particle.)
For series [7], the species on record is Homo sapiens. The series is described as follows: Activity at human P-gp expressed in membranes assessed as stimulation of P-gp ATPase activity at 100 uM after 40 mins in presence of MgATP by […] relative to control. The procedure, abridged: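 Human Pgp membrane, 25 µg, incubated at 37 °C with compound at 100 µM, alongside Na3VO4 (100 µM) and 0.1% DMSO solvent controls. Reaction was started with 5 mM MgATP and run 40 min at 37 °C. Leftover ATP was read as luciferase luminescence after 20 min at room temperature. Activity was taken as the luminescence drop relative to the Na3VO4 sample.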
Background: A reporter such as luciferase makes a cellular process visible.

Series [8] is filed under the species Homo sapiens. The series can be described thus: Inhibition of P-gp in human MES-SA/Dx5 cells assessed as potentiation of doxorubicin-induced cytotoxicity by measuring fold reduction in doxorubicin EC50 at 5 uM after 72 hrs by MTT assay relative to untreated control. The series is classed as cell-based. An outline of the steps: (§2)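 MES-SA/Dx5 cells were seeded at 5×10^3 per well in complete RPMI-1640 and left 24 h at 37 °C, 5% CO2. Anticancer drug was added at 0.0001–100 µM final, with or without modulator at 5 µM (1% DMSO), for 72 h. Viability was read by MTT at 570 nm and survival % was blank-corrected against 1% DMSO controls. IC50s came from survival curves. Fold reversal = IC50 untreated / IC50 with modulator. Three independent experiments were run, reported as mean ± SD.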

The species entered for series [9] is Homo sapiens. The series can be described thus: Inhibition of P-gp in human MES-SA/Dx5 cells assessed as potentiation of actinomycin D-induced cytotoxicity by measuring fold reduction in actinomycin D EC50 at 5 uM after 72 hrs by MTT assay relative to untreated control. The series is classed as cell-based. An outline of the steps:
as §2

The species named for series [10] is Homo sapiens. The series is described as follows: Inhibition of P-gp in human MES-SA/Dx5 cells assessed as potentiation of vinblastine-induced cytotoxicity by measuring fold reduction in vinblastine EC50 at 5 uM after 72 hrs by MTT assay relative to untreated control. The series is classed as cell-based. An outline of the steps:
as §2
(In general: Formazan colour is commonly taken as a measure of viable cells.)

Series [11] is filed under the species Homo sapiens. The series can be described thus: Inhibition of P-gp in human MES-SA/Dx5 cells assessed as potentiation of paclitaxel-induced cytotoxicity by measuring fold reduction in paclitaxel EC50 at 5 uM after 72 hrs by MTT assay relative to untreated control. The series is classed as cell-based. The procedure, abridged:
as §2

A short description of series [12]: Inhibition of P-gp in human MES-SA/Dx5 cells assessed as potentiation of doxorubicin-induced cytotoxicity by measuring compound concentration required for reduction of doxorubicin IC50 by half after 72 hrs by MTT assay. Type of series: cell-based. Conditions: MES-SA/Dx5, 72 h.
Series [13] can be described thus: Inhibition of P-gp in human MES-SA/Dx5 cells assessed as potentiation of actinomycin D-induced cytotoxicity by measuring compound concentration required for reduction of actinomycin D IC50 by half after 72 hrs by MTT assay. Type of series: cell-based. Conditions: MES-SA/Dx5, 72 h.
Series [14] in a line: Inhibition of P-gp in human MES-SA/Dx5 cells assessed as potentiation of vinblastine-induced cytotoxicity by measuring compound concentration required for reduction of vinblastine IC50 by half after 72 hrs by MTT assay. Conditions: MES-SA/Dx5, 72 h. Type of series: cell-based.
Series [15] in a line: Inhibition of P-gp in human MES-SA/Dx5 cells assessed as potentiation of paclitaxel-induced cytotoxicity by measuring compound concentration required for reduction of paclitaxel IC50 by half after 72 hrs by MTT assay. Type of series: cell-based. Particulars: MES-SA/Dx5, 72 h.

As a reminder, the half-life is the time needed for the level to fall by half in the phase considered. The low end stands for fast loss, the high end for slow loss. One may read the EC50 as the concentration giving half of the maximal effect.

In the case of `O=C(O)CC[C@H](NC(=O)COc1cc(O)c2c(=O)c(O)c(-c3ccc(O)c(O)c3)oc2c1)C(=O)O`, the result in series [1] was Active. Moreover, the Stability entry in series [2] and in series [3] was “Stable” throughout. The half-life in series [4] and in [5] was 30 h throughout. Further, the fold change (FC) amounted to 2.3 in the series filed under Homo sapiens [6]; 3.1 in the series filed under Homo sapiens [7]; 25.6 in the series listed under Homo sapiens [8]; 48.4 in the series filed under Homo sapiens [9]; 26 in the series listed under Homo sapiens [10]; 34.6 in the series listed under Homo sapiens [11]. Besides, the half-maximal effective concentration (EC50) was found to be 2200 nM in [12], 2300 nM in [13], 2500 nM in series [14] and 2100 nM in [15].
For `O=c1c(O)c(-c2ccc(O)c(O)c2)oc2cc(O)cc(O)c12`, in series [1], the outcome was Active. The fold change (FC) in the series listed under Homo sapiens [8] is 1.94; in the series listed under Homo sapiens [9] it was 3.06; in the series filed under Homo sapiens [10] it was 2.75; in the series filed under Homo sapiens [11], 2.48.
As for `O=C(O)CC[C@H](NCCOc1cc(O)c2c(=O)c(O)c(-c3ccc(O)c(O)c3)oc2c1)C(=O)O`, the outcome in [1] was Active. Further, the Stability entry in series [2] and in series [3] was “Stable” throughout. In addition, the half-life in series [4] and in [5] was 56 h each time. The fold change (FC) is 2.1 in the series listed under Homo sapiens [6]; 2.8 in the series filed under Homo sapiens [7]; 22.3 in the series filed under Homo sapiens [8]; 20.5 in the series filed under Homo sapiens [9]; 16.2 in the series listed under Homo sapiens [10]; 17.3 in the series filed under Homo sapiens [11]. Also, the 50% effective concentration (EC50) in series [12] was 2800 nM; in series [13], 2700 nM; in [14] it was 2400 nM; in [15], 2500 nM.
